From publication PMC4506688 (Pharmacology Research & Perspectives, 2015)

Legend:
[1] = biological target: CB2 (Homo sapiens, UniProt P34972); assay: ACTOne cell-based cAMP assay in HEK-CNG+CB2 cells; conditions: HEK-CNG+CB2, control agonist
[2] = biological target: CB1 (Homo sapiens, UniProt P21554); assay: ACTOne cell-based cAMP assay in HEK-CNG+CB1 cells; conditions: HEK-CNG+CB1, control agonist
[3] = tested on: parental HEK-CNG cells; assay: ACTOne cell-based cAMP assay in parental HEK-CNG cells; design: species or system human
[4] = reported; ref Wohnsland and Faller [2001]; cited from earlier work
[5] = tested on: C8B4 murine microglia; assay: On cell polarization assay; assay type: cell-based; conditions: 1 μg/mL LPS, ligand at EC50 added 1 h after LPS, 24 h
Method in brief: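 C8B4 microglia were seeded at 20,000 cells/well in DMEM with 10% FBS, then switched to 1% FBS the next day. On day 3, LPS was added (final 1 μg/mL), followed 1 h later by the test compound in LPS-containing medium. After 24 h, cells were given anti-CD16/32 or anti-CD206 antibody (2 μg/mL, 2 h), then a SULFO-TAG secondary (2 h). The electrochemiluminescence read-out was normalized to LPS control and analyzed by ANOVA.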

Sequence of CB2 (P34972 whole entry): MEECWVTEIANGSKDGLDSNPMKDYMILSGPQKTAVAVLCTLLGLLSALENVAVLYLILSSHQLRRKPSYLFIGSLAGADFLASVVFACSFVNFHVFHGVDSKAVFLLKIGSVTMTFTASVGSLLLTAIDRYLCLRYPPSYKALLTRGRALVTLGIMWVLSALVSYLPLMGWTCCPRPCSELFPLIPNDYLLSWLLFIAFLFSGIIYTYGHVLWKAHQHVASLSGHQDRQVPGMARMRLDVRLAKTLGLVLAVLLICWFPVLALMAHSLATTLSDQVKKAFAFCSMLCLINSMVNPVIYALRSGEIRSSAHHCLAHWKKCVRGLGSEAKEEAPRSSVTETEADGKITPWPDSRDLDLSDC
Sequence of CB1 (P21554 whole entry): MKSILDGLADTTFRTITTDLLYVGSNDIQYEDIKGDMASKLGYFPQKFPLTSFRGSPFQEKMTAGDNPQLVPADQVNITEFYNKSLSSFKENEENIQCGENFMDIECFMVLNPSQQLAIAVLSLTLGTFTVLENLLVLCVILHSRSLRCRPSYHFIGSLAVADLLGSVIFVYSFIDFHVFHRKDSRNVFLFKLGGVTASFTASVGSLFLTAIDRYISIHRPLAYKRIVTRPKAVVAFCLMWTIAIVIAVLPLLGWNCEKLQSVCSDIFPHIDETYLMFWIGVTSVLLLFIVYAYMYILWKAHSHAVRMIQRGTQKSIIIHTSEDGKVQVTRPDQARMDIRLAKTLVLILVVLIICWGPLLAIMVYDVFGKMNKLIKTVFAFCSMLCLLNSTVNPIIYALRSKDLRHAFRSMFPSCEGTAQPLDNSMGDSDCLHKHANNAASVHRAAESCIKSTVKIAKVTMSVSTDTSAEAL

Row | Compound | CD16/32 (M1 marker) expression compared to LPS control [5] | CD206 (M2 marker) expression compared to LPS control [5] | also measured
1 | CCCCCCC(C)(C)c1ccc([C@@H]2C[C@H](O)CC[C@H]2CCCO)c(O)c1 [CP 55,940, 2-[(1R,2R,5R)-5-hydroxy-2-(3-hydroxypropyl)cyclohexyl]-5-(2-methyloctan-2-yl)phenol] | – | – | Average reduction in cAMP response [1]: 90%; Average reduction in cAMP response [2]: 90%; Change in cAMP-driven fluorescence / cAMP response [3]: no response was observed
2 | CN1C(C(=O)Nc2ccccn2)=C(O)c2ccccc2S1(=O)=O [piroxicam] | – | – | Absorbed in humans [4]: 90–100%
3 | CCCCCCC(C)(C)c1cc(OC)c([C@@H]2C=C(CO)[C@@H]3C[C@H]2C3(C)C)c(OC)c1 [HU 308] | only HU 308 did so significantly (P < 0.001) | significantly decreased CD206 | –
4 | CCCC(C)(C)c1ccc2c(c1)OC(C)(C)[C@@H]1CC=C(C)C[C@@H]21 [JWH 133] | decreased CD16/32 expression compared to LPS controls | significantly decreased CD206 | –
5 | SR 144528 | also decreased CD16/32 expression in comparison to LPS control | significantly increased CD206 | –
